Screening data (PubChem)
NSD2 HMT inh – NSD2 (human) methyltransferase inhibition; O96028; NSD2 peptide methylation, AlphaScreen, 120 min; inhibition, % at 12.5 µM; 0.54% of 310,000 active; in the data active = inhibition above about 50%
Target sequence (O96028 whole entry, looked up): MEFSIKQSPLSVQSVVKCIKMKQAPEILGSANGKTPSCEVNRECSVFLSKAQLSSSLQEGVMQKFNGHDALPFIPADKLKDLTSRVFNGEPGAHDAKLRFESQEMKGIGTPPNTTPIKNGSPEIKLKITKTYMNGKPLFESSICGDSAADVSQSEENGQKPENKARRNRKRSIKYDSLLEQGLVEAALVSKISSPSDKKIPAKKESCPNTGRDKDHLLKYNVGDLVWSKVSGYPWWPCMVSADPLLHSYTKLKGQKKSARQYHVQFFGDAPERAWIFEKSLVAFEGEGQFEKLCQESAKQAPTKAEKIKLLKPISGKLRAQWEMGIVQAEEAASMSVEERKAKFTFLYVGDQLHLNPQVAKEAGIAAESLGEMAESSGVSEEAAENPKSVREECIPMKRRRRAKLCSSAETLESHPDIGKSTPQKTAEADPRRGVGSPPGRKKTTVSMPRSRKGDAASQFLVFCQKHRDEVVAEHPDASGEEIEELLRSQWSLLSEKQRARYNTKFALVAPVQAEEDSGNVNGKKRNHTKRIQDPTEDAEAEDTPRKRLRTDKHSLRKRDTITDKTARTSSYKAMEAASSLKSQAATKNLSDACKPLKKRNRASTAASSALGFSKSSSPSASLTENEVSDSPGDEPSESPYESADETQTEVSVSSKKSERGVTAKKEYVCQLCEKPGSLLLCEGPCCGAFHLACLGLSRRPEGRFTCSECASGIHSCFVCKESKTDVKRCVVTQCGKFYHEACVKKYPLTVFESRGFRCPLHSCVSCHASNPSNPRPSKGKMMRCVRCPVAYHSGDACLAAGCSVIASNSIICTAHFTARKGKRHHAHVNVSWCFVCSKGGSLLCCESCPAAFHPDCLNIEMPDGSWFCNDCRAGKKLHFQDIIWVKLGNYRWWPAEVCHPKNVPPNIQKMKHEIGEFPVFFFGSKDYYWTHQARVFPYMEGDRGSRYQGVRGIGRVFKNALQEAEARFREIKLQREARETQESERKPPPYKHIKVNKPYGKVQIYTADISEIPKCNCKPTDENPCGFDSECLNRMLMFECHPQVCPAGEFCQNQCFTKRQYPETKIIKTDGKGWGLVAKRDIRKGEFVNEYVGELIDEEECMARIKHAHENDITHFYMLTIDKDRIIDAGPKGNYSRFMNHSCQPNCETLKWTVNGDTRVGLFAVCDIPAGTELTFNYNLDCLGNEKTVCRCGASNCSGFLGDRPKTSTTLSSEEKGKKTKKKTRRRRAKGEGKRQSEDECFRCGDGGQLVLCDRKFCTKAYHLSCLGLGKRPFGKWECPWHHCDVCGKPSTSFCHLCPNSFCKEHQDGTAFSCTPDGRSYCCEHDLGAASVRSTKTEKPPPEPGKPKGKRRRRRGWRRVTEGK
sPLA2-III inh – Blocks human group III sPLA2 activity. Q9NZ20. QFRET BODIPY PC-A2 liposome hydrolysis, fluorescence. inhibition, % at 12.2 µM. 0.56% of 370,000 active. AID 743126;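 active = inhibition above mean plus 3 SD of compounds lying within the high and low control bounds, cut at about 19% in these data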;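 also: 0% = median of test compound wells and 100% = no enzyme DMSO wells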
Xi reactivation – X-chromosome reactivation activator. XiGFP mouse fibroblasts, % GFP-positive cells imaging, 3 d; cells co-treated with 5-aza-dC sensitizer; scaled so ellipticine positive control = 100%. activation, % at 7.58 µM. 0.055% of 360,000 active;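 active = mean normalized replicate activation at least 10% and every replicate at or above 10%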;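 also: 0% = median of on-plate neutral control wells and 100% = ellipticine 6 µM median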
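Material: SV40-immortalized XiGFP fibroblast cells, line 68-5-11 | Buffer or medium: DMEM containing 5-aza-dC | Dosing: One concentration, pinned | Times: 3 d treatment, 15 min room-temperature fixation | Controls: Ellipticine 6 µM positive control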
SR-BI DiI inh – inhibitors of mouse SR-BI mediated HDL lipid uptake; inhibition, % at 12.5 µM; ldlA[mSR-BI] CHO cells, DiI-HDL uptake fluorescence, 3 h; 0.96% of 320,000 active; Q61009; AID 488896;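 active = mean replicate inhibition of at least 70% and a set share of replicates each scoring 70 or more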;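 also: 0% = median of neutral control wells and 100% = median of positive control wells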
SR-BI DiI-HDL act – activators of SR-BI mediated HDL lipid uptake. CHO ldlA[mSR-BI] cells, DiI-HDL uptake fluorescence, 3 h; 100 = double the neutral-control signal. activation, % at 12.5 µM. 0.096% of 320,000 active. AID 504775;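 active = mean replicate activation of at least 60% and every replicate at or above 60%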;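 also: 0% = median plate neutral-control signal and 100% = twice that signal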
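Test system: SR-BI-overexpressing, LDLR-lacking CHO cells. Measured by: DiI fluorescence, bottom read. Medium: Ham's F12 with 0.5% BSA, HEPES 25 mM, pH 7.4. Timing: 3 h uptake period with compound, 37 °C.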
ARNT-TACC3 inh – ARNT/TACC3 interaction disruption; Q9Y6A5; AlphaScreen His-ARNT PAS-B/GST-TACC3 binding, luminescence; TACC3 fragment carries E629A point mutation; inhibition, % at 9.99 µM; 0.66% of 390,000 active;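 active = mean inhibition of replicates at least 50% and at least half of replicates each reaching 50%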;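 also: 0% = complete ARNT plus TACC3 wells and 100% = ARNT alone without TACC3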
* marks the source's active call; other numbers are inactive results; . = no result shown. Shown are actives, neighbours in structure and some others; about 2% of the full set was active somewhere.

SMILES | NSD2 HMT inh | sPLA2-III inh | Xi reactivation | SR-BI DiI inh | SR-BI DiI-HDL act | ARNT-TACC3 inh
O=C(CCN1C(=O)/C(=C\c2ccccc2)SC1=S)NNC(=O)c1ccncc1 | 1 | -5 | 0 | . | . | .
COc1cc2ccccc2cc1C(=O)N1CCc2ccccc21 | 0 | 11 | 0 | 47 | -47 | 2
COc1cc(C(=O)NNC2=CC(=O)CC(C)(C)C2)cc(OC)c1OC | 0 | -26 | 0 | 10 | -10 | 0
COc1cccc(N(CC(=O)NCCSCc2ccc(C)cc2)S(C)(=O)=O)c1 | 1 | -5 | 0 | -17 | 17 | -3
COc1cc(/C=N/NC(=O)CC#N)ccc1Oc1nc(Cl)ncc1F | 1 | -29 | 0 | 82* | -82 | 1
CC1Sc2ccccc2N(Cc2ccc(OC(F)(F)F)cc2)C1=O (centres undefined) | -4 | 11 | 0 | . | . | .
COc1ccc(NC(=O)c2cc(-c3ccc(C)o3)nc3ccccc23)c(OC)c1 | 0 | -5 | 0 | . | . | .
Cc1ccc(C(=O)Nc2ccc(C(=O)N/N=C/c3ccc(C)o3)cc2)cc1 | 0 | 1 | 0 | 80* | -80 | 31
COc1ccc(C(C(=O)NC(C)(C)C)N(CCc2ccc(OC)c(OC)c2)C(=O)CCC(=O)Nc2cc(C)on2)cc1 (centres undefined) | 0 | 0 | 0 | 4 | -4 | 0
CC(=NNC(=O)c1ccncc1)c1ccccc1O | 0 | 2 | 0 | 55 | -55 | 61*
O=C1CCC([N+](=O)[O-])C(c2ccccc2F)N1 (centres undefined) | -11 | 2 | 0 | 13 | -13 | -3
COc1cc(C(=O)NCCC(C)C)ccc1OCc1ccc(Cl)cc1Cl | 0 | 7 | 0 | 82* | -82 | -6
CCOC(=O)C[C@H]1c2ccccc2S(=O)(=O)N1c1ccccc1 | . | 2 | 0 | -22 | 22 | -4
COc1ccc(NC(=O)CCn2c(=O)c3cccn3c3ccccc32)c(OC)c1 | -1 | -3 | 0 | 75* | -75 | -1
CC(=O)N1CCN(c2ccc(NC(=O)c3cccc(Cl)c3Cl)cc2)CC1 | 0 | 10 | 0 | 48 | -48 | -2
Cc1oc(-c2ccccc2)cc1C(=O)Nc1ccccc1 | -2 | -17 | . | 90* | . | 1
CCC(CC)C(=O)Nc1cc(C(=O)OC)ccc1C(=O)OC | -5 | 13 | 0 | -67 | 67* | -9
O=C(N[C@@H]1CC[C@H](CCNC(=O)C2CCCCC2)O[C@@H]1CO)c1ccccn1 | . | . | 0 | . | . | 1
C[C@H]1CN([C@@H](C)CO)C(=O)c2cc(NC(=O)NC3CCCCC3)ccc2O[C@H]1CN(C)C(=O)Nc1ccc(C(F)(F)F)cc1 | . | -38 | 0 | 74* | -74 | -1
CCc1nnc(NC(=O)C2CCCN(c3nc4ccccc4s3)C2)s1 (centres undefined) | -2 | -3 | . | -4 | 4 | 0
Cc1ccc(CNc2nc(-c3cccs3)nc3ccccc23)cc1 | -5 | -36 | 0 | 33 | -33 | -24
Cc1cc(-c2ccc(C)c(S(=O)(=O)N3CCN(c4ccc([N+](=O)[O-])cc4)CC3)c2)on1 | 3 | -3 | 2 | 18 | -18 | -5
Oc1ccc(C=NNC(=S)Nc2ccc(F)cc2)c(O)c1 | 8 | -8 | 1 | 26 | -26 | 65*
Cc1cc2c(ncn2C(C)C)c(N)c1C | 6 | 4 | . | -22 | 22 | -5
Cc1ccc(Cn2ccsc2=NC(=O)COC(=O)c2ccc(NC(=O)CC#N)cc2)cc1 | -1 | -61 | 0 | 77* | -77 | -1
O=C(c1cnn2c(C(F)F)cc(-c3ccccc3)nc12)N1CCN(Cc2ccc3c(c2)OCO3)CC1 | . | -9 | 0 | 78* | . | 3
CCCCN1C(=O)/C(=C/C=C2\SCCN2C)SC1=S | 5 | -12 | 0 | 71* | -71 | 4
